Assay results published in ChEMBL document CHEMBL1629612, “Characterization and sequence analysis of extended-spectrum-{beta}-lactamase-encoding genes from Escherichia coli, Klebsiella pneumoniae, and Proteus mirabilis isolates collected during tigecycline phase 3 clinical trials” (2009).
≈ marks a conversion by molar mass, not a printed value.

Key:
Format in all cases: functional
[1] = tested on: Escherichia coli; experiment: Antimicrobial activity against Escherichia coli expressing beta-lactamase AmpC and extended-spectrum beta-lactamase by Etest
How it was run: (§1)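 Clinical isolates from tigecycline phase 3 trials were received as frozen primary cultures. Serial isolates from one patient were riboprinted, and only the first of identical strains was kept. β-Lactamase genes were assigned by PCR. ESBL confirmation used Etest ESBL strips carrying ceftazidime or cefotaxime, alone and combined with clavulanic acid, following the strip maker's instructions.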

[2] = tested on: Escherichia coli; experiment: Antimicrobial activity against Escherichia coli expressing beta-lactamase AmpC by Etest; how it was run: as §1
[3] = tested on: Klebsiella pneumoniae; experiment: Antimicrobial activity against Klebsiella pneumoniae expressing beta-lactamase CTX by Etest based on multiple determinants
How it was run: (§2)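 Clinical isolates from tigecycline phase 3 trials were received as frozen primary cultures. Repeat isolates from one patient were riboprinted, and only the first of identical strains was kept. β-lactamase genes were assigned by PCR against control strains, plus isoelectric focusing. ESBL confirmation used Etest ESBL strips carrying ceftazidime or cefotaxime with clavulanic acid, read per the manufacturer's instructions.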

[4] = tested on: Escherichia coli; experiment: Antimicrobial activity against Escherichia coli expressing beta-lactamase CTX and SHV by Etest; how it was run: as §1
[5] = tested on: Escherichia coli; experiment: Antimicrobial activity against Escherichia coli expressing beta-lactamase CTX by Etest based on multiple determinants; how it was run: as §1
[6] = tested on: Escherichia coli; experiment: Antimicrobial activity against Escherichia coli extended-spectrum beta-lactamase producing isolate by Etest; how it was run: as §1
[7] = tested on: Klebsiella pneumoniae; experiment: Antimicrobial activity against Klebsiella pneumoniae extended-spectrum beta-lactamase producing isolate by Etest; how it was run: as §2
[8] = tested on: Proteus mirabilis; experiment: Antimicrobial activity against Proteus mirabilis extended-spectrum beta-lactamase producing isolate by Etest; how it was run: as §2
[9] = tested on: Escherichia coli; experiment: Antimicrobial activity against Escherichia coli expressing beta-lactamase SHV by Etest; how it was run: as §1
[10] = tested on: Escherichia coli; experiment: Antimicrobial activity against Escherichia coli expressing beta-lactamase CTX by Etest based on single determinant; how it was run: as §1
[11] = tested on: Klebsiella pneumoniae; experiment: Antimicrobial activity against Klebsiella pneumoniae expressing beta-lactamase SHV by Etest based on single determinant; how it was run: as §2
[12] = tested on: Klebsiella pneumoniae; experiment: Antimicrobial activity against Klebsiella pneumoniae expressing beta-lactamase SHV by Etest based on multiple determinants; how it was run: as §2
[13] = tested on: Klebsiella pneumoniae; experiment: Antimicrobial activity against Klebsiella pneumoniae expressing beta-lactamase CTX by Etest based on single determinant; how it was run: as §2
[14] = tested on: Klebsiella pneumoniae; experiment: Antimicrobial activity against Klebsiella pneumoniae expressing beta-lactamase SHV and CTX by Etest; how it was run: as §2
[15] = tested on: Klebsiella pneumoniae; experiment: Antimicrobial activity against Klebsiella pneumoniae expressing extended-spectrum beta-lactamase and beta-lactamase AmpC by Etest; how it was run: as §1
[16] = tested on: Klebsiella pneumoniae; experiment: Antimicrobial activity against Klebsiella pneumoniae expressing beta-lactamase DHA by Etest; how it was run: as §1
[17] = tested on: Proteus mirabilis; experiment: Antimicrobial activity against Proteus mirabilis expressing extended-spectrum beta-lactamase by Etest based on single determinant; how it was run: as §2
[18] = tested on: Proteus mirabilis; experiment: Antimicrobial activity against Proteus mirabilis expressing extended-spectrum beta-lactamase by Etest based on multiple determinants; how it was run: as §2
[19] = tested on: Proteus mirabilis; experiment: Antimicrobial activity against Proteus mirabilis expressing beta-lactamase AmpC by Etest; how it was run: as §2

SMILES	MIC50 [1]	MIC90 [1]	MIC [2]	MIC50 [3]	MIC90 [3]	MIC50 [4]	MIC90 [4]	MIC50 [5]	MIC90 [5]	MIC50 [6]	MIC90 [6]	MIC50 [7]	MIC90 [7]	MIC50 [8]	MIC90 [8]	MIC [9]	MIC50 [10]	MIC90 [10]	MIC50 [11]	MIC90 [11]	also measured
CN(C)c1ccc(O)c2c1C[C@H]1C[C@H]3[C@H](N(C)C)C(O)=C(C(N)=O)C(=O)[C@@]3(O)C(O)=C1C2=O [MINOCYCLINE]	4 µg/mL (≈ 8.74 µM)	> 64 µg/mL	1 µg/mL (≈ 2.19 µM)	4 µg/mL (≈ 8.74 µM)	16 µg/mL (≈ 35 µM)	4 µg/mL (≈ 8.74 µM)	16 µg/mL (≈ 35 µM)	4 µg/mL (≈ 8.74 µM)	32 µg/mL (≈ 69.9 µM)	4 µg/mL (≈ 8.74 µM)	32 µg/mL (≈ 69.9 µM)	4 µg/mL (≈ 8.74 µM)	64 µg/mL (≈ 140 µM)	64 µg/mL (≈ 140 µM)	> 64 µg/mL	2 µg/mL (≈ 4.37 µM)	4 µg/mL (≈ 8.74 µM)	32 µg/mL (≈ 69.9 µM)	4 µg/mL (≈ 8.74 µM)	64 µg/mL (≈ 140 µM)	MIC [12]: 2 µg/mL (≈ 4.37 µM); MIC50 [13]: 4 µg/mL (≈ 8.74 µM); MIC90 [13]: 32 µg/mL (≈ 69.9 µM); MIC50 [14]: 8 µg/mL (≈ 17.5 µM); MIC90 [14]: 64 µg/mL (≈ 140 µM); MIC [15]: 4 µg/mL (≈ 8.74 µM); MIC [16]: 4 µg/mL (≈ 8.74 µM); MIC [17]: 16 µg/mL (≈ 35 µM); MIC [18]: 16 µg/mL (≈ 35 µM); MIC [19]: 16 µg/mL (≈ 35 µM)
CN(C)c1cc(NC(=O)CNC(C)(C)C)c(O)c2c1C[C@H]1C[C@H]3[C@H](N(C)C)C(O)=C(C(N)=O)C(=O)[C@@]3(O)C(O)=C1C2=O [TIGECYCLINE]	0.25 µg/mL (≈ 0.427 µM)	0.5 µg/mL (≈ 0.854 µM)	0.25 µg/mL (≈ 0.427 µM)	0.5 µg/mL (≈ 0.854 µM)	1 µg/mL (≈ 1.71 µM)	0.25 µg/mL (≈ 0.427 µM)	0.5 µg/mL (≈ 0.854 µM)	0.5 µg/mL (≈ 0.854 µM)	0.5 µg/mL (≈ 0.854 µM)	0.25 µg/mL (≈ 0.427 µM)	0.5 µg/mL (≈ 0.854 µM)	0.5 µg/mL (≈ 0.854 µM)	2 µg/mL (≈ 3.41 µM)	2 µg/mL (≈ 3.41 µM)	16 µg/mL (≈ 27.3 µM)	0.12 µg/mL (≈ 0.205 µM)	0.25 µg/mL (≈ 0.427 µM)	0.5 µg/mL (≈ 0.854 µM)	0.5 µg/mL (≈ 0.854 µM)	1 µg/mL (≈ 1.71 µM)	MIC [4]: 0.25 µg/mL (≈ 0.427 µM); MIC [12]: 0.5 µg/mL (≈ 0.854 µM); MIC50 [13]: 1 µg/mL (≈ 1.71 µM); MIC90 [13]: 2 µg/mL (≈ 3.41 µM); MIC50 [14]: 0.5 µg/mL (≈ 0.854 µM); MIC90 [14]: 2 µg/mL (≈ 3.41 µM); MIC [15]: 0.5 µg/mL (≈ 0.854 µM); MIC [16]: 0.5 µg/mL (≈ 0.854 µM); MIC [17]: 2 µg/mL (≈ 3.41 µM); MIC [18]: 0.5 µg/mL (≈ 0.854 µM); MIC [19]: 2 µg/mL (≈ 3.41 µM)
NC[C@H]1O[C@H](O[C@H]2[C@H](O)[C@@H](O[C@H]3O[C@H](CO)[C@@H](O)[C@H](N)[C@H]3O)[C@H](N)C[C@@H]2N)[C@H](N)C[C@@H]1O [TOBRAMYCIN]	16 µg/mL (≈ 34.2 µM)	> 32 µg/mL	1 µg/mL (≈ 2.14 µM)	32 µg/mL (≈ 68.4 µM)	> 32 µg/mL	32 µg/mL (≈ 68.4 µM)	> 32 µg/mL	32 µg/mL (≈ 68.4 µM)	> 32 µg/mL	32 µg/mL (≈ 68.4 µM)	> 32 µg/mL	32 µg/mL (≈ 68.4 µM)	> 32 µg/mL	8 µg/mL (≈ 17.1 µM)	> 32 µg/mL	0.25 µg/mL (≈ 0.535 µM)	32 µg/mL (≈ 68.4 µM)	> 32 µg/mL	16 µg/mL (≈ 34.2 µM)	> 32 µg/mL	MIC [12]: 0.5 µg/mL (≈ 1.07 µM); MIC50 [13]: 16 µg/mL (≈ 34.2 µM); MIC90 [13]: > 32 µg/mL; MIC50 [14]: 32 µg/mL (≈ 68.4 µM); MIC90 [14]: > 32 µg/mL; MIC [15]: 0.25 µg/mL (≈ 0.535 µM); MIC [16]: 16 µg/mL (≈ 34.2 µM); MIC [17]: 0.5 µg/mL (≈ 1.07 µM); MIC [18]: 4 µg/mL (≈ 8.56 µM); MIC [19]: 4 µg/mL (≈ 8.56 µM)
